ChEMBL document CHEMBL1153804, “Optimization of a series of quinazolinone-derived antagonists of CXCR3” (Bioorg Med Chem Lett, 2009)
Active and inactive are the calls of the source. The rule behind the calls is not given here.

Columns and labels:
[1] = Volume of distribution at steady state in mouse at 0.5 mg/kg, iv; format: ADME, organism-based; set-up: dose 0.5 mg/kg, route intravenous; conditions: in vivo, read-out: Vdss
[2] = Oral bioavailability in cynomolgus monkey at 5 mg/kg; format: ADME, organism-based, Macaca fascicularis; conditions: in vivo
Cytochrome P450 1A2 = target: T1, Cytochrome P450 1A2 (Homo sapiens, UniProt P05177); assay: Inhibition of CYP1A2; format: ADME
T1 sequence (P05177 whole entry): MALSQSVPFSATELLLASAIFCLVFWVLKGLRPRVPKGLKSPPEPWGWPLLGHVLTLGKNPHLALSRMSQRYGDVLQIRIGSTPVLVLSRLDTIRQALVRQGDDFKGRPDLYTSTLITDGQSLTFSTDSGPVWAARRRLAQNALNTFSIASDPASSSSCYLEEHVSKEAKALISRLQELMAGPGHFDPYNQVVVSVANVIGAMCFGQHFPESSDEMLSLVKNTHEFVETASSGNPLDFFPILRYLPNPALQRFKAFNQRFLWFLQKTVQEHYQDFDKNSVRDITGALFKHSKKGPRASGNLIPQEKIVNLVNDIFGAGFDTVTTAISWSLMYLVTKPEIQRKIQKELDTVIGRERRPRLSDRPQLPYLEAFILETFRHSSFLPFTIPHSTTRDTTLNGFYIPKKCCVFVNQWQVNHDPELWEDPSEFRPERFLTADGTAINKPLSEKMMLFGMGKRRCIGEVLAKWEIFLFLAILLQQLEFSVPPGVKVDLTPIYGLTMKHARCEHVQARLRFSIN

[3] = Volume of distribution at steady state in dog at 1 mg/kg, iv; format: ADME, organism-based, Canis lupus familiaris; set-up: dose 1 mg/kg, route intravenous; conditions: in vivo, read-out: Vdss
Blood [4] = assay: Drug level in bleomycin-induced mouse blood at 0.3 mg/mL, sc; format: ADME, tissue-based
[5] = target: T2, C-X-C chemokine receptor type 3 (Homo sapiens, UniProt P49682); assay: Displacement of [125I]-1P10 from human CXCR3 expressed in human PBMC after 2 hrs by scintillation counting in plasma
T2 sequence (P49682 whole entry): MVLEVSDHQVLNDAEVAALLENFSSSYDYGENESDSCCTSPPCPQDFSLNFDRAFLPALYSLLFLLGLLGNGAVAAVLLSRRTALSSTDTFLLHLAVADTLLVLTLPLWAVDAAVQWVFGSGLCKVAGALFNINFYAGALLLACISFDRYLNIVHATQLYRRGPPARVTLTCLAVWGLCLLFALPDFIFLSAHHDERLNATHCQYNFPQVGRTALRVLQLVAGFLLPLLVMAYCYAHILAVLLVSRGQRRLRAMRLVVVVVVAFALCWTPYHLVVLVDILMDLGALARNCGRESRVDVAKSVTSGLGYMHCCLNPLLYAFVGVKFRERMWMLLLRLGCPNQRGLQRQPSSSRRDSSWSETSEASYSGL
Outline: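 [125I]-IP10 displacement from CXCR3 on PBMC: cells co-incubated with antagonist and recombinant human [125I]-IP10 for 2 h at room temperature in EDTA-anticoagulated human plasma (from frozen stocks) in place of RPMI buffer. Filter harvest and scintillation counting; IC50 values are means of three experiments.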

Blood [6] = assay: Drug level in bleomycin-induced mouse blood at 0.1 mg/mL, sc; format: ADME, tissue-based
[7] = target: T2, C-X-C chemokine receptor type 3; assay: Displacement of [125I]-ITAC from human CXCR3 expressed in human PBMC after 2 hrs in RPMI buffer by scintillation counting
Mus musculus = assay: Effect on bleomycin-induced cellular recruitment in sc dosed mouse assessed as inhibition of cellular infiltration measured 6 days after bleomycin challenge; format: functional, organism-based
Cytochrome P450 2D6 = Cytochrome P450 2D6 (Homo sapiens, UniProt P10635); assay: Inhibition of CYP2D6; format: ADME
Cytochrome P450 2D6, sequence (P10635 whole entry): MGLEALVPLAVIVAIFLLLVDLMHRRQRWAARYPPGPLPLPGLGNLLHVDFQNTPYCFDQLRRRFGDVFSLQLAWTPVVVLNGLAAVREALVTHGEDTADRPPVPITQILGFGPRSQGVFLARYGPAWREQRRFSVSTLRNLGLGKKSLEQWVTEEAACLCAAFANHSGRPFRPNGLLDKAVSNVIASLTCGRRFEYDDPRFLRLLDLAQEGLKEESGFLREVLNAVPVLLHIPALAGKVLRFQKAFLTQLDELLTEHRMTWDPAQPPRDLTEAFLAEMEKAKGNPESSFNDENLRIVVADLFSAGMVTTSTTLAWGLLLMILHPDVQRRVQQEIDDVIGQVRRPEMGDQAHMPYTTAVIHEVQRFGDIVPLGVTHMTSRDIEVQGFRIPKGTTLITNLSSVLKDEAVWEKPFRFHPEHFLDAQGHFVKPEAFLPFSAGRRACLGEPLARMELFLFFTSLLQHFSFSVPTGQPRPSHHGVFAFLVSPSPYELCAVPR

- Vd [1]: 0.8 L/kg
- bioavailability [2]: 14%
- Activity (Cytochrome P450 1A2): Active
- Vd [3]: 1.1 L/kg
- Drug uptake (Blood [4]): 6 ng/mL
- IC50 [5]: 6 nM
- Drug uptake (Blood [6]): 2 ng/mL
- IC50 [7]: 1 nM
- Activity (Cytochrome P450 2D6): Active
Structure (SMILES): CCS(=O)(=O)CCN(C(=O)Cc1ccc(F)c(C(F)(F)F)c1)[C@H](C)c1nc2ncccc2c(=O)n1-c1ccc(OCC(F)(F)F)cc1
- Activity (Mus musculus): Active
